The values that follow come from the M2OR odorant receptor database.
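Also: active if original authors judged signal statistically different from baseline.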

One experiment deals with T1, O10A2 H43R H207R K258T.
T1 sequence (whole entry): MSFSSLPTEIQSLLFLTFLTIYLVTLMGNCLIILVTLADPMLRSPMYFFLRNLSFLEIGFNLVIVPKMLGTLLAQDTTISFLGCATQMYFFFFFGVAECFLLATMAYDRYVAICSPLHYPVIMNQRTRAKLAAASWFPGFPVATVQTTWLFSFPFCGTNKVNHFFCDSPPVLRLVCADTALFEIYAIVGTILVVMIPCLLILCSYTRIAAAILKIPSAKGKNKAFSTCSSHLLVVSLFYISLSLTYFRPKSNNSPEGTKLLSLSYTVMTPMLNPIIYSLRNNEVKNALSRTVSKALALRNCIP
The conditions noted are these: stereoisomer not certain. In short, it runs like this:
(§1)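 Whether a receptor–molecule pair is responsive (active) rests on the original authors' judgment that its measured signal was statistically different from baseline. Pairs without that judgment are non-responsive (inactive). Sources used varied assay methods, commonly transient luciferase assays in mammalian cell lines.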
In the case of `CCCCCCC=CCCC=O`, the “odorant receptor agonist call” value is “inactive”.
Take `Cc1cnc(C)c(C)n1`: the “odorant receptor agonist call” value is “inactive”.
The same measure, in the same setting: then `CCC1OC(C)=C(O)C1=O` (configuration not stated), with “inactive”; and `CCC1OC(=O)C(O)=C1C` (configuration not stated), with “inactive”; and `CC1=C(O)C(=O)OC1C` (configuration not stated), with “inactive”.
As to `CC1=C(O)C(=O)C(C)O1` (configuration not stated), the “odorant receptor agonist call” value is “inactive”.
On the same count and under the same terms, with `CC1=NC(C)C(C)S1` (configuration not stated) the entry was “inactive”.
With `CCCC(S)CCOC(C)=O` (configuration not stated), the “odorant receptor agonist call” value is “inactive”.

The test system of another experiment is T2, O10A3 C8G.
T2 sequence (whole entry): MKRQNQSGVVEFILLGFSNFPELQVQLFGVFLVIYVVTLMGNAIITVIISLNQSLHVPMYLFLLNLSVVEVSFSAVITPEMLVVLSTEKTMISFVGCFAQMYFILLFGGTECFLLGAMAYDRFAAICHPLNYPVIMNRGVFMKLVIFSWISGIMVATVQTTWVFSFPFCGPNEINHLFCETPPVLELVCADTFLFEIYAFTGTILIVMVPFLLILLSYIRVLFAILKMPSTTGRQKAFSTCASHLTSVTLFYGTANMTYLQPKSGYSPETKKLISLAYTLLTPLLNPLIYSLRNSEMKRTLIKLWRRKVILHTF
Particulars: stereoisomer not certain. In short, it runs like this:
as §1
With `CCCCCCC=CCCC=O`, the “odorant receptor agonist call” value was “inactive”.
For the compound `Cc1cnc(C)c(C)n1`, the “odorant receptor agonist call” value was “inactive”.
Take `CCC1OC(C)=C(O)C1=O` (configuration not stated): the “odorant receptor agonist call” value is “inactive”.
Same read-out and setting: with `CCC1OC(=O)C(O)=C1C` (configuration not stated) the entry was “inactive”; with `CC1=C(O)C(=O)OC1C` (configuration not stated), “inactive”; with `CC1=C(O)C(=O)C(C)O1` (configuration not stated), “inactive”.
Same read-out and setting: with `CC1=NC(C)C(C)S1` (configuration not stated) the entry was “inactive”; with `CCCC(S)CCOC(C)=O` (configuration not stated), “inactive”.

Another experiment deals with T3, O10A6.
T3 sequence (whole entry): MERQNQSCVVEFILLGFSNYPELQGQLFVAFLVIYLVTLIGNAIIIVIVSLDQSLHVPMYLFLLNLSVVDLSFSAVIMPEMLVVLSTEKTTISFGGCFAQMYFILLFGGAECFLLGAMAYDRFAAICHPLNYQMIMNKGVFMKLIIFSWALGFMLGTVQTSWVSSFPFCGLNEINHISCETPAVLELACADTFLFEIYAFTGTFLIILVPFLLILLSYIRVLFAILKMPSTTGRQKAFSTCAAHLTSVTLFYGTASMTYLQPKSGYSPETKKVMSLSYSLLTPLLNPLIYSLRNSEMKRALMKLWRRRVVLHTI
The conditions noted are these: stereoisomer not certain. In short, it runs like this:
as §1
In the case of `CCCCCCC=CCCC=O`, the “odorant receptor agonist call” value was “active”.
Consider `CCCCC=CCCC=O`, for which the “odorant receptor agonist call” value was “active”.
Regarding `Cc1cnc(C)c(C)n1`, the “odorant receptor agonist call” value is “inactive”.
As for `CCCCC=CCCCCC=O`, the “odorant receptor agonist call” value is “active”.
On the same count and under the same terms, then `CCC1OC(C)=C(O)C1=O` (configuration not stated), with “inactive”; and `CCC1OC(=O)C(O)=C1C` (configuration not stated), with “inactive”; and `CC1=C(O)C(=O)OC1C` (configuration not stated), with “inactive”.
For `CC1=C(O)C(=O)C(C)O1` (configuration not stated), the “odorant receptor agonist call” value is “inactive”.
Same read-out and setting: with `CC1=NC(C)C(C)S1` (configuration not stated) the entry was “inactive”.
Regarding `CCCC(S)CCOC(C)=O` (configuration not stated), the “odorant receptor agonist call” value was “inactive”.
Same read-out and setting: with `CCC(=O)OCCCc1ccccc1` the entry was “active”.
